Measured values: ChEMBL document CHEMBL4052710 (Bioorg Med Chem Lett, 2017)

Legend:
[1] = target: CDK18/Cyclin Y (Homo sapiens) (UniProt Q07002+Q8ND76); test: Inhibition of human CDK18/CyclinY at 1 uM by enzymatic radiometric assay; assay type: protein-complex assay
In short: (§1)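 Kinase panel run through the Eurofins KinaseProfiler, with compound at a fixed 1 µM. Values are means of two independent experiments.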

[2] = target: CDK4/Cyclin D3 (Homo sapiens) (UniProt P11802+P30281); test: Inhibition of human CDK4/CyclinD3 at 1 uM by enzymatic radiometric assay; assay type: protein-complex assay; in short: as §1
[3] = target: Vascular endothelial growth factor receptor 2 (Homo sapiens, UniProt P35968); test: Inhibition of human VEGFR2 by enzymatic radiometric assay
Chain of Vascular endothelial growth factor receptor 2 (P35968 whole entry): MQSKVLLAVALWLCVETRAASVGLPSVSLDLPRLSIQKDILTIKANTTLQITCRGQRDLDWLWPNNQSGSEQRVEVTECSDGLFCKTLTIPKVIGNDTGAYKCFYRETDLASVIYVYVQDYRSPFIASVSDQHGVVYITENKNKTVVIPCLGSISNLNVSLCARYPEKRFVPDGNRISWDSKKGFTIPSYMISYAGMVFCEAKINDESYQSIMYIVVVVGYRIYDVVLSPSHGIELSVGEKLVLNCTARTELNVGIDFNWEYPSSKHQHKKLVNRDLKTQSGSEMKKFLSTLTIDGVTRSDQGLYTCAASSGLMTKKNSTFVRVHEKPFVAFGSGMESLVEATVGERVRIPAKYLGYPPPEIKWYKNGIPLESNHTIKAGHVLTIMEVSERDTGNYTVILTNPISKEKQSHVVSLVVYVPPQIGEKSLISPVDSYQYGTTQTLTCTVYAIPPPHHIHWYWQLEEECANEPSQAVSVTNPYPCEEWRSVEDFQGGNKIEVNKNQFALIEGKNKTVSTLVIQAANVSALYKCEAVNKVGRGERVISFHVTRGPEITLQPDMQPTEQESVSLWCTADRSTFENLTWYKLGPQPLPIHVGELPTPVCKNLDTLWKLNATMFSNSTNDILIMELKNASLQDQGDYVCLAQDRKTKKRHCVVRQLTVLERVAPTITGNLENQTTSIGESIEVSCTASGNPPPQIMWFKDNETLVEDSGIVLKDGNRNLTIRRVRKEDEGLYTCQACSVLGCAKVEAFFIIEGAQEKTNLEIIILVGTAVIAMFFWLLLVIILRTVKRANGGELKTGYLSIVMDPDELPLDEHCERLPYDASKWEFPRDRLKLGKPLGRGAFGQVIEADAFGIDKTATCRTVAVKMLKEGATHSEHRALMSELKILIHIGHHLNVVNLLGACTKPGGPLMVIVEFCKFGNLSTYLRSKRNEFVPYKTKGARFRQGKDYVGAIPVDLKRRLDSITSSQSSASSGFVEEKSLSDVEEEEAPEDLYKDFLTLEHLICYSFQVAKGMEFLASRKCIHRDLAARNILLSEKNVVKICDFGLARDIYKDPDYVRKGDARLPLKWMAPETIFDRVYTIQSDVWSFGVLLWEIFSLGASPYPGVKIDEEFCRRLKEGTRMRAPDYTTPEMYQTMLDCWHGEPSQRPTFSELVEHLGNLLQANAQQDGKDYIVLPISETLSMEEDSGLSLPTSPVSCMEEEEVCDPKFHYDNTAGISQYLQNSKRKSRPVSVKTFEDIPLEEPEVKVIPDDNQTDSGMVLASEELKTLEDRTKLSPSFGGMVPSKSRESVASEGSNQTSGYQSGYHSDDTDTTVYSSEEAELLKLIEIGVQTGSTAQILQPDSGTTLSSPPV
In short: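 IC50 was determined through a commercial kinase profiling service. Values are the mean of two independent experiments.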

SiHa = test: Growth inhibition of human SiHa cells incubated for 72 hrs at 10 uM by CCK8 assay; assay type: functional; details: read-out: GI
In short: (§2)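 CCK8 viability assay on a panel of human cancer cell lines, with an initial screen at fixed concentrations of 1 µM and 10 µM.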

NCI-H460 = test: Growth inhibition of human H460 cells incubated for 72 hrs at 1 uM by CCK8 assay; assay type: functional; details: NCI-H460, 72 h, read-out: GI; in short: as §2
T47D [4] = test: Induction of apoptosis in human T47D cells assessed as early apoptotic cells level at 0.5 uM incubated for 48 hrs by annexin V-FITC and propidium iodide staining based flow cytometry (reference value: 0.75%); assay type: functional
T47D [5] = test: Induction of apoptosis in human T47D cells assessed as late apoptotic cells level at 0.5 uM incubated for 48 hrs by annexin V-FITC and propidium iodide staining based flow cytometry (reference value: 0.48%); assay type: functional
OVCAR-5 = test: Growth inhibition of human OVCAR5 cells incubated for 72 hrs at 10 uM by CCK8 assay; assay type: functional; details: OVCAR-5, 72 h, read-out: GI; in short: as §2
NCI-H1299 [6] = test: Growth inhibition of human H1299 cells incubated for 72 hrs at 10 uM by CCK8 assay; assay type: functional; details: NCI-H1299, 72 h, read-out: GI; in short: as §2
T47D [7] = test: Induction of apoptosis in human T47D cells incubated for 48 hrs by annexin V-FITC and propidium iodide staining based flow cytometry; assay type: functional, cell-based
NCI-H1299 [8] = test: Growth inhibition of human H1299 cells incubated for 72 hrs by CCK8 assay; assay type: functional, cell-based; details: NCI-H1299, 72 h
T47D [9] = test: Induction of apoptosis in human T47D cells assessed as necrotic cells level at 0.25 uM incubated for 48 hrs by annexin V-FITC and propidium iodide staining based flow cytometry (reference value: 2.79%); assay type: functional
T47D [10] = test: Growth inhibition of human T47D cells incubated for 72 hrs at 1 uM by CCK8 assay; assay type: functional; details: read-out: GI; in short: as §2
T47D [11] = test: Induction of apoptosis in human T47D cells assessed as necrotic cells level at 5 uM incubated for 48 hrs by annexin V-FITC and propidium iodide staining based flow cytometry (reference value: 2.79%); assay type: functional
T47D [12] = test: Induction of apoptosis in human T47D cells assessed as early apoptotic cells level at 1 uM incubated for 48 hrs by annexin V-FITC and propidium iodide staining based flow cytometry (reference value: 0.75%); assay type: functional
T47D [13] = test: Induction of apoptosis in human T47D cells assessed as viable cells level at 0.5 uM incubated for 48 hrs by annexin V-FITC and propidium iodide staining based flow cytometry (reference value: 96%); assay type: functional
A549 [14] = test: Growth inhibition of human A549 cells incubated for 72 hrs at 10 uM by CCK8 assay; assay type: functional; details: A549, 72 h, read-out: GI; in short: as §2
T47D [15] = test: Induction of apoptosis in human T47D cells assessed as early apoptotic cells level at 5 uM incubated for 48 hrs by annexin V-FITC and propidium iodide staining based flow cytometry (reference value: 0.75%); assay type: functional
T47D [16] = test: Induction of apoptosis in human T47D cells assessed as viable cells level at 1 uM incubated for 48 hrs by annexin V-FITC and propidium iodide staining based flow cytometry (reference value: 96%); assay type: functional
MCF7 = test: Growth inhibition of human MCF7 cells incubated for 72 hrs by CCK8 assay; assay type: functional, cell-based; details: MCF7, 72 h
HeLa = test: Growth inhibition of human HeLa cells incubated for 72 hrs at 10 uM by CCK8 assay; assay type: functional; details: read-out: GI; in short: as §2
A549 [17] = test: Growth inhibition of human A549 cells incubated for 72 hrs by CCK8 assay; assay type: functional, cell-based; details: A549, 72 h
Mus musculus = test: Toxicity in mouse 4T1 cells xenografted BALB/C mouse assessed as induction of body weight loss at 50 to 150 mg/kg/day, ip dosed for 21 consecutive days; assay type: organism-based; details: in vivo
In short: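 Tumor cells were implanted orthotopically into the mammary fat pads of female BALB/c mice aged 6-8 weeks. Once tumors averaged 100 mm3, mice received daily IP injections of 50, 100 or 150 mg/kg/day, or solvent control, for 21 consecutive days. Body weight was tracked and reported as mean with SD.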

inhibition [1]: 6% | inhibition [2]: 102% | IC50 [3]: > 10 µM | IC50 (NCI-H1299 [8]): 0.221 µM | IC50 (MCF7): 0.338 µM | IC50 (A549 [17]): 0.456 µM
SMILES: CN(C)C(=O)c1cc2cnc(Nc3ccc(NC(=O)C4(C(=O)Nc5ccc(F)cc5)CC4)cc3)nc2n1C1CCCC1
inhibition of growth at 10 µM (SiHa): 98% | inhibition of growth at 1 µM (NCI-H460): 79.9% | Activity (T47D [4]): 0.65% | Activity (T47D [5]): 3.58% | inhibition of growth at 10 µM (OVCAR-5): 79.7% | inhibition of growth at 10 µM (NCI-H1299 [6]): 90.8% | Activity (T47D [7]): Dose-dependent effect | Activity (T47D [9]): 2.01% | inhibition of growth at 1 µM (T47D [10]): 74.7% | Activity (T47D [11]): 2.23% | Activity (T47D [12]): 3.16% | Activity (T47D [13]): 93.1% | inhibition of growth at 10 µM (A549 [14]): 102% | Activity (T47D [15]): 7.45% | Activity (T47D [16]): 90.5% | inhibition of growth at 10 µM (HeLa): 73.7% | Activity (Mus musculus): Non-Toxic
